SENP8 block-1: inhibitors of human SENP8 protease. AID 602440. Q96LD8. actives 0.64% (n = 360,000). inhibition, % at 20 µM. recombinant SENP8, Nedd8 substrate fluorescence; in the data active = inhibition mostly above about 40%, no sharp cut-off; inactive = mostly below about 27%
SENP8 block-2: SENP8 protease inhibition | Q96LD8 | actives 1.2% (n = 330,000) | inhibition, % at 10 µM | purified SENP8, Z-RLRGG-aminoluciferin cleavage, luminescence; in the data active = inhibition above about 50%
SENP6 block: blocks the human protease SENP6; Q9GZR1; Recombinant SENP6 catalytic domain, aminoluciferin luminescence; inhibition, % at 10 µM; actives 1.8% (n = 330,000);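 active = inhibition above about 50% at the single tested dose, limit read from the data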;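 also: plate controls were DMSO wells with enzyme for no effect and DMSO wells lacking enzyme for full effect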
Target sequence (Q9GZR1 628-1112 limits assumed): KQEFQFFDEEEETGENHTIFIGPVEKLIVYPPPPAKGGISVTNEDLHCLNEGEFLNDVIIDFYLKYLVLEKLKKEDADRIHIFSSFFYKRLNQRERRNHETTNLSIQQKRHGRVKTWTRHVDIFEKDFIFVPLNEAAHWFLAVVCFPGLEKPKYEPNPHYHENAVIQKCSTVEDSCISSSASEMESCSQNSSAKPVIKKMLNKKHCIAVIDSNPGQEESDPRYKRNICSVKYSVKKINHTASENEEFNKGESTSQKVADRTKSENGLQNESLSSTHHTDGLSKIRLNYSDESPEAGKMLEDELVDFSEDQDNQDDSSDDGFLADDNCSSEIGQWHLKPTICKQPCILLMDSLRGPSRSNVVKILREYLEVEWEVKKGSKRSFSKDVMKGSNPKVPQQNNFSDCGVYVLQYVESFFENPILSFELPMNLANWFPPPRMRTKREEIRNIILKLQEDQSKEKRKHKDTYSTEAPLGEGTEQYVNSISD
SENP7 block: inhibitors of human SENP7 protease | Q9BQF6 | AID 434973 | inhibition, % at 5 µM | actives 1.5% (n = 330,000) | recombinant SENP7, Z-RLRGG-aminoluciferin luminescence, 40 min;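 active = inhibition above about 50% at the single test dose, limit read from the data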;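 also: plate controls were DMSO with enzyme for no effect and no enzyme buffer wells for full effect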
SENP1 inh: blocks the human SENP1 SUMO protease catalytic domain | recombinant SENP1 catalytic domain, CyPet-SUMO1-YPet FRET cleavage | inhibition, % at 10 µM | actives 0.21% (n = 360,000);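 active = inhibition at least 30% at 10 µM, raw YFP signal under a set limit, fluorescence ratio 0.5 to 1.5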;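 also: 0% = enzyme with DMSO and 100% = no enzyme wells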
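Test system: recombinant human SENP1 catalytic domain, His6-tagged / Medium: pH 8 Tris buffer with EDTA, NaCl, BME, BSA, NP40, catalase / Also added: SUMO1 FRET substrate flanked by Cypet and Ypet, 25 nM / Times: 50 min reaction at room temperature / Signal: FRET, CFP and YFP emission / Control set: no-enzyme low control and enzyme-plus-DMSO high control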
SENP8 conf: human SENP8 inhibition, confirmed; inhibition, % at 12.5 µM; Recombinant SENP8, Z-RLRGG-aminoluciferin luminescence, 60 min; shares compounds with SENP7 block; actives 40% (n = 6,200);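 active = mean inhibition across replicates above about 50%, limit read from the data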
SENP6 conf: confirmation of human SENP6 protease inhibitors; inhibition, % at 12.5 µM; recombinant SENP6, Z-RLRGG-aminoluciferin luminescence; actives 58% (n = 6,200); shares compounds with SENP7 block; AID 488915
SENP7 conf: confirmation of human SENP7 protease inhibitors; actives 69% (n = 6,200); shares compounds with SENP7 block; recombinant SENP7, Z-RLRGG-aminoluciferin luminescence, 40 min; AID 488917; inhibition, % at 12.5 µM
Casp3 SENP sel: inhibits human caspase-3 in SENP selectivity test; shares compounds with SENP7 block; purified caspase-3, Z-DEVD-aminoluciferin luminescence, 60 min; inhibition, % at 12.5 µM; actives 60% (n = 6,200);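 active = mean inhibition above about 50%, limit read from the data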;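 also: plate controls were enzyme with DMSO for no effect and wells without caspase-3 for full effect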
SENP luc ctr: counter-screen for SENP inhibitors: luminescence interference | shares compounds with SENP7 block | Pre-incubated SENP8/Z-RLRGG-aminoluciferin, luciferase luminescence interference | inhibition, % at 12.5 µM | actives 39% (n = 6,200);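 active = mean inhibition above about 50% when retested at one dose, limit read from the data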;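 also: plate controls were DMSO wells with completed reaction for no effect and substrate without enzyme for full effect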
Numbers without * were called inactive; i = inactive; nt = no result shown. The list is not random: actives were taken first. Their share in the collection is about 2.5%.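 The calls were made as follows, unless noted: active = mean inhibition above about 50% in the one-dose retest (limit read from the data); inactive = the rest.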

SMILES	SENP8 block-1	SENP8 block-2	SENP6 block	SENP7 block	SENP1 inh	SENP8 conf	SENP6 conf	SENP7 conf	Casp3 SENP sel	SENP luc ctr
O=C(NC1CCCC1)C1C(c2ccc(C(F)(F)F)cc2)=Nc2ccccc2N1C(=O)c1cc2ccccc2[nH]1 (stereo not drawn)	-179	nt	nt	nt	-3	nt	nt	nt	nt	nt
O=C(O)c1cc(N/N=C/c2ccc(N3CCOCC3)cc2)ccc1Cl	-284	51*	-17	31	-9	75*	73*	94*	23	75*
CC(C)Oc1ccc(C(=O)Nc2nc3ccccc3[nH]2)cc1	0	97*	97*	100*	-1	91*	99*	103*	98*	68*
COc1ccc(-c2cn3cc(Cl)ccc3n2)cc1OC	-271	1	2	6	3	nt	nt	nt	nt	nt
CC(=O)/C(N=Nc1ccc(C(=O)O)cc1)=C(\C)O	26	44	76*	67*	1	58*	58*	87*	92*	73*
CCN(CC)C(=O)CSc1nnc2nnc3cc(OC)ccc3n12	11	-5	3	8	-36	nt	nt	nt	nt	nt
Cc1ccc2nc(-c3ccccn3)[nH]c2c1	-91	83*	90*	91*	-2	92*	91*	100*	96*	91*
CC(=O)Nc1cc2nn(-c3ccccc3)nc2cc1C	-421	72*	78*	77*	-8	26	45	87*	79*	26
Clc1ccc(-c2cn3c(n2)-c2ccccc2C3)cc1Cl	2	93*	94*	98*	-1	43	84*	94*	80*	38
Cc1c(C(=O)N2CCC(C)CC2)oc2ccc(S(=O)(=O)N3CCC4(CC3)OCCO4)cc12	8	3	6	75*	1	6	8	7	3	2
CCOc1cc(/C=C2/C(=O)N(c3ccccc3)N=C2C)ccc1OC(=O)c1ccco1	66*	7	34	68*	5	-23	-1	-4	-7	-4
O=C1c2cc(O)cc(O)c2C(=O)c2c1cc(O)c([C@@H](CO)CCO)c2O	-1	39	47	11	12	nt	nt	nt	nt	nt
CC(C)N(C)c1ncnc2c1ncn2[C@H]1CN(Cc2ccc(F)cc2)C[C@@H](CO)O1	12	nt	nt	nt	0	nt	nt	nt	nt	nt
CN(C)c1ccc(N=Nc2nc3ccccc3n2C)cc1	50*	97*	100*	100*	5	95*	101*	103*	89*	36
Oc1ccccc1/C=N/Nc1nccnc1Cl	-12	83*	80*	93*	1	91*	91*	100*	94*	93*
COc1ccccc1-c1nnc(-c2ccc(N3CCOCC3)cc2)o1	-269	-8	-29	-4	-2	nt	nt	nt	nt	nt
O=C(Nc1ccc2c(c1)OCCO2)c1cnc2ccccn2c1=O	12	29	57*	6	-1	11	-1	10	39	6
C/C(=N\Nc1ccc([N+](=O)[O-])cc1)c1ccc(-n2nncc2C)cc1	-190	-5	-2	-10	-28	nt	nt	nt	nt	nt
Cc1ccccc1C(=O)NNC(=S)NC(=O)c1ccc(Cl)cc1Cl	19	7	18	-1	1	nt	nt	nt	nt	nt
CC1(C)CC(NC(=O)c2ccc(Br)o2)CC(C)(C)N1	11	3	-3	6	3	nt	nt	nt	nt	nt
O=C(Nc1ccc(F)cc1F)c1ccc2c(=O)n3c(nc2c1)CCC3	9	26	64*	61*	-1	47	52*	80*	86*	40
CCOC(=O)c1sc(=NC(=O)c2ccccc2)n(C)c1C	-192	34	-30	54*	0	18	14	15	12	4
Cc1ccc(S(=O)(=O)N2CCC3(CC2)OCCO3)s1	8	1	-8	-10	0	nt	nt	nt	nt	nt
COC(=O)c1cnc(SCc2ccc(Cl)cc2)n1C	5	-12	0	-9	-3	nt	nt	nt	nt	nt
CCCCc1nnc(NC(=O)c2oc3ccccc3c2C)s1	-36	-11	23	-11	-2	nt	nt	nt	nt	nt
SMILES	SENP8 block-1	SENP8 block-2	SENP6 block	SENP7 block	SENP1 inh	SENP8 conf	SENP6 conf	SENP7 conf	Casp3 SENP sel	SENP luc ctr
CCOC(=O)c1csc(-c2sccc2Br)n1	23	94*	94*	98*	1	96*	98*	102*	97*	93*
Cn1nc(-c2ccccc2)cc1NC(=O)[C@@H]1O[C@H](CO)[C@H](O)[C@H](O)[C@H]1O	19	nt	nt	nt	2	nt	nt	nt	nt	nt
O=C(Nc1ccc2sccc2c1)c1ccc(Cl)s1	-7	19	71*	86*	0	-25	-3	88*	50*	4
Cc1cc(Nc2ccc(C)c(C)c2)c2ccccc2n1	-40	-8	-6	8	-1	nt	nt	nt	nt	nt
COc1cccc(NC(=O)Nc2nccc(C)n2)c1	1	31	58*	55*	3	30	32	71*	76*	34
O=C(Nc1ccc(F)cc1)C(c1cc2ccccc2o1)N1CCN(C(=O)c2ccco2)CC1 (stereo not drawn)	19	nt	nt	nt	3	nt	nt	nt	nt	nt
O=c1oc(-c2cccs2)nc2sc3c(c12)CCCCC3	9	39	55*	5	-58	15	9	2	24	6
O=C(Nc1nnc(C2CC2)s1)C1COc2ccccc2O1 (stereo not drawn)	3	10	18	20	2	nt	nt	nt	nt	nt
COc1cc(C(=O)OCC(=O)N2CCC(Cc3ccccc3)CC2)cc(OC)c1OC	8	11	1	-4	3	nt	nt	nt	nt	nt
C/C(=N\NC(=O)c1ccco1)c1ccc(-c2ccccc2)cc1	12	55*	67*	85*	-1	8	34	45	37	16
CC(=O)N1CCC(N(CCCOC(C)C)S(=O)(=O)c2ccc([N+](=O)[O-])cc2)CC1	17	-8	-8	6	2	nt	nt	nt	nt	nt
O=C(Nc1ccc(NC(=O)c2ccco2)cc1)c1ccc2c(c1)OCO2	4	31	54*	62*	-4	6	13	-3	8	3
COc1ccc(NC(=O)C2CCCO2)cc1 (stereo not drawn)	18	2	-5	6	0	nt	nt	nt	nt	nt
COc1ccc(N2N=NN(C(C)C)C2=C(Cl)c2nnnn2-c2ccc(OC)cc2)cc1	11	nt	nt	nt	1	nt	nt	nt	nt	nt

Compound activity as filed in PubChem BioAssay.
